Data: ChEMBL document CHEMBL3875168, “Synthesis and apoptosis inducing studies of triazole linked 3-benzylidene isatin derivatives” (Eur J Med Chem, 2016)
The source made the active and inactive calls. The calls are words filed in the database; no cut-off is given here.

Columns and labels:
[1] = test system: DU-145; assay: Induction of morphological changes in human DU145 cells assessed as membrane blebbing at 1.25 to 5 uM after 48 hrs by acridine orange/ethidium bromide-dual staining based fluorescence microscopic method; type: functional, cell-based
Procedure, shortened: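 DU145 plated at 1×10^6 cells/mL, treated at several concentrations and kept 48 h at 37 °C in 5% CO2. Equal volumes of acridine orange and ethidium bromide (10 μg/mL) added, and cells imaged within 10 min by fluorescence microscopy (excitation 488 nm, emission 550 nm) at 200x.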

[2] = test system: DU-145; assay: Induction of apoptosis in human DU145 cells assessed as viable cells at 1.25 uM after 24 hrs by Annexin V-FITC/propidium iodide staining based flow cytometry (reference value: 90.32%); type: functional; settings: DU-145, 24 h, read-out: Activity
[3] = Cell cycle arrest in human DU145 cells assessed as accumulation at sub G1 phase at 5 uM after 24 hrs by propidium iodide staining-based flow cytometry (reference value: 0.65%); type: functional; settings: DU-145
Procedure, shortened: (§1)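 Compound given to DU145 at 2.5 and 5.0 μM for 24 h alongside untreated cells. Cells harvested, PBS-washed, fixed in ice-cold 70% ethanol, then stained 30 min at 37 °C in the dark with propidium iodide (50 μg/mL) plus RNase A (20 μg/mL) in 0.1% Triton X-100. About 10000 events per sample read by flow cytometry; a representative of three independent experiments is shown.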

[4] = test system: DU-145; assay: Induction of apoptosis in human DU145 cells assessed as viable cells at 2.5 uM after 24 hrs by Annexin V-FITC/propidium iodide staining based flow cytometry (reference value: 90.32%); type: functional; settings: DU-145, 24 h, read-out: Activity
[5] = test system: DU-145; assay: Induction of apoptosis in human DU145 cells after 24 hrs by Annexin V-FITC/propidium iodide staining based flow cytometry; type: functional, cell-based
[6] = test system: DU-145; assay: Induction of apoptosis in human DU145 cells assessed as condensation of nucleus at 2.5 to 5 uM after 48 hrs by DAPI staining based fluorescence microscopic method; type: functional, cell-based
Procedure, shortened: (§2)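 DU145 treated for 48 h, PBS-washed, permeabilized with 0.1% Tween 20 for 10 min and stained with 1 μM DAPI. Nuclear morphology of control and treated cells viewed by fluorescence microscopy (excitation 359 nm, emission 461 nm) at 200x.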

[7] = Cell cycle arrest in human DU145 cells assessed as accumulation at S phase at 5 uM after 24 hrs by propidium iodide staining-based flow cytometry (reference value: 10.3%); type: functional; settings: DU-145; procedure, shortened: as §1
[8] = test system: DU-145; assay: Induction of apoptosis in human DU145 cells assessed as formation of fragmented nuclei at 2.5 to 5 uM after 48 hrs by DAPI staining based fluorescence microscopic method; type: functional, cell-based; procedure, shortened: as §2
[9] = test system: DU-145; assay: Induction of mitochondrial membrane potential loss in human DU145 cells after 24 hrs by flow cytometry; type: functional, cell-based
[10] = Cell cycle arrest in human DU145 cells assessed as accumulation at G0/G1 phase at 5 uM after 24 hrs by propidium iodide staining-based flow cytometry (reference value: 62.81%); type: functional; settings: DU-145; procedure, shortened: as §1
[11] = test system: DU-145; assay: Induction of apoptosis in human DU145 cells assessed as increase in intracellular reactive oxygen species at 2.5 to 5 uM after 24 hrs in presence of N-acetyl cysteine by DCFDA dye based spectrofluorometer; type: functional, cell-based
[12] = test system: DU-145; assay: Induction of apoptosis in human DU145 cells assessed as necrotic cells at 1.25 uM after 24 hrs by Annexin V-FITC/propidium iodide staining based flow cytometry (reference value: 2.14%); type: functional
[13] = test system: DU-145; assay: Induction of apoptosis in human DU145 cells assessed as increase in cleaved PARP level after 48 hrs by Western blot analysis; type: functional, cell-based

## O=C1Nc2ccc(C(c3ccccc3)c3ccccc3)cc2/C1=C/c1cccc(OCc2cn(Cc3ccccc3)nn2)c1
[1]
  Activity: Active
[2]
  viability at 1.25 µM: 76.5%
[3]
  Activity: 18.3%
[4]
  viability at 2.5 µM: 64.5%
[5]
  Activity: Dose-dependent effect
[6]
  Activity: Active
[7]
  Activity: 22.5%
[8]
  Activity: Active
[9]
  Activity: Dose-dependent effect
[10]
  Activity: 10.1%
[11]
  Activity: Active
[12]
  Activity: 1.82%
[13]
  Activity: Active
